# Screening results as filed in PubChem BioAssay.
# Exocytosis inh: lytic granule exocytosis inhibition; 360,000 compounds, 0.66% hits; TALL-104 LAMP-1 surface exposure, flow cytometry; cells stimulated with thapsigargin and PMA; inhibition, % at 10 µM;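 active = inhibition above about 55%, limit read from the data; inconclusive = no clear call, values can overlap the other calls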
# Myeloid diff 2: myeloid differentiation induction; AID 624256; ER-HoxA9 myeloid progenitors, lysozyme-GFP differentiation, flow cytometry; 360,000 compounds, 1% hits; calls only at 10 µM;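 active = normalized GFP-positive differentiation at or above the plate's own cutoff, the solvent-only control mean plus 3 SD; inconclusive = no clear call, values can overlap the other calls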;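 note: cells exposed to compound for four days before flow analysis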
# MC4R barr agon: agonists of human melanocortin 4 receptor (MC4R) beta-arrestin; 360,000 compounds, 0.98% hits; P32245; U2OS MC4R beta-arrestin complementation, luminescence; percent of melanotan II response, DMSO zero; activation, % at 8.9 µM;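 active = activation above a per-plate cutoff, the mean activation of sample wells on that plate plus 3 SD, cut at about 8% in these data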
# Target sequence (P32245 whole entry, looked up): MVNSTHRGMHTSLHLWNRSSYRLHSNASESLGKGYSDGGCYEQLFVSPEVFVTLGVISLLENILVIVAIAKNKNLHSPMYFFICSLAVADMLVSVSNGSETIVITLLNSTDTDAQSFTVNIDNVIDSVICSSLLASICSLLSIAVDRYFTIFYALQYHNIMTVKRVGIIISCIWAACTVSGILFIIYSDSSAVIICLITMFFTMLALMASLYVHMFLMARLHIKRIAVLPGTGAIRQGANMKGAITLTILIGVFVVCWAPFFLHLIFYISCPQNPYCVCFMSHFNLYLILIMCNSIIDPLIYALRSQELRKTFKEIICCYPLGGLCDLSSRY
# MC4R antagonist: blocks human MC4R cAMP signaling; P32245; MC4R-expressing cells, MTII-stimulated cAMP, LANCE TR-FRET; inhibition, % at 6.5 µM; 360,000 compounds, 0.48% hits;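 active = inhibition above its plate's cutoff, the mean of tested wells on that plate plus 3 SD, cut at about 29% in these data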
#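 Test system: U2OS cells stably expressing human melanocortin 4 receptor (MC4R); also added: Melanotan II challenge; compound: 6.5 µM single dose; timing: 30-min compound preincubation, 1-h Melanotan II challenge, 1-h detection, room temperature; signal: Eu-cAMP/anti-cAMP TR-FRET, emission 671 nm; repeats: one well per compound, no replicates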
# EBI2 antag: antagonists of human EBI2 receptor; P32249; EBI2 beta-arrestin recruitment, luminescence, 7a,25-OHC stimulated; inhibition, % at 5 µM; 360,000 compounds, 0.81% hits; in the data active = inhibition above about 38%;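 note: enzyme fragment complementation signal reports receptor beta-arrestin coupling in cells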
# A number is an active result; . = inactive; ? = inconclusive; / = not tested or not shown; + = active, no number. Rows were chosen to be rich in hits. Some 3.7% of all compounds tested hit in one or more screens of this group.
SMILES,Exocytosis inh,Myeloid diff 2,MC4R barr agon,MC4R antagonist,EBI2 antag
CCN1/C(=C/c2cc[n+](C)cc2)C=Cc2cc(C)ccc21,.,+,.,.,.
CC1=CCC(C(=O)O)C(C(=O)Nc2nc3ccc(S(C)(=O)=O)cc3s2)C1 (stereo not drawn),.,+,.,.,.
CC(=O)N1CCN(S(=O)(=O)c2cccc(C(=O)N3CCN(S(=O)(=O)c4c(C)c(C)cc(C)c4C)CC3)c2)CC1,.,.,.,.,.
N#C/C(=C(/O)CCl)c1nc2c(s1)CCc1ccccc1-2,.,+,.,.,.
CCOC(=O)c1nc(C)nc(Sc2n[nH]c(-c3ccc(C(C)(C)C)cc3)n2)c1C,.,.,9.3,.,.
Cc1cc(N)n(-c2ccc3ccccc3c2)n1,.,+,.,.,.
Cc1ccc(CNc2ccc3c(c2)OCO3)cc1,.,+,.,.,.
CCOC(=O)/C(=C\C=C1/Sc2cc(OCC)c(OCC)cc2N1CC)C(C)=O,.,+,.,.,.
CS(=O)(=O)N1CCC(C(=O)NCc2ccc(F)cc2)CC1,.,.,.,.,.
C=CCc1cc(Cl)ccc1OCCn1ccnc1,.,+,.,.,.
O=C(Nc1ccccc1)C1Cc2c(-c3ccc4c(c3)OCO4)ccnc2O1 (stereo not drawn),.,.,.,.,.
CCOC(=O)c1c(CSc2ccc(C)cc2)n(C)c2cc(Br)c(O)c(CN(C)C)c12,.,.,.,.,.
CC1CCCC(C)N1S(=O)(=O)c1ccc(Cl)cc1 (stereo not drawn),.,.,.,.,.
CCOC(=O)CN1C(=O)N[C@@H](CCc2ccccc2)[C@@H](C(=O)OC)[C@H]1C,.,.,.,.,.
COc1ccc(-n2ccc(=O)c(C(=O)O)n2)c(OC)c1,.,.,.,.,.
COc1ccc(N2C(=O)/C(=C/c3ccc([N+](=O)[O-])cc3)C=C2c2ccccc2)cc1,.,+,.,.,.
Nc1cccc(N2C(=O)c3cccc4c(N)ccc(c34)C2=O)c1,.,+,.,.,.
COc1cc(NC(=O)c2cc(-c3cccnc3)nc3ccc(Br)cc23)cc(OC)c1,.,.,8.2,.,.
CSC1=NCCN1C(=O)c1c(-c2c(F)cccc2Cl)noc1C,.,.,.,.,.
Cc1ccc(N(C)S(=O)(=O)c2cccc(C(=O)N(C)Cc3cnn(-c4ccccc4)c3)c2)cc1,.,.,.,.,.
COc1ccc(OC)c(NS(=O)(=O)c2ccc3c(c2)C(C)(C)C(=O)N3C)c1,.,.,.,.,.
COc1ccc(C(=S)N2CCOCC2)cc1OC(=O)c1cc(OC)c(OC)c(OC)c1,.,+,.,.,.
CC(=O)Nc1cc(-c2cccc(C(=O)N(C)C)c2)cn2c(-c3ccc(F)cc3)cnc12,.,.,9.0,.,.
O=c1[nH]c2ccccc2nc1/C=C/c1ccccc1,.,.,.,.,.
CCC(C)C(=O)N1c2ccccc2C(=C2SC(C(=O)OC)=C(C(=O)OC)S2)C(=S)C1(C)C (stereo not drawn),.,.,.,.,52
SMILES,Exocytosis inh,Myeloid diff 2,MC4R barr agon,MC4R antagonist,EBI2 antag
CC(C)(C)OC(=O)NCc1ccc(NC(=O)c2nc[nH]c2C(=O)NCCNC(=O)c2[nH]cnc2C(=O)Nc2ccc(CNC(=O)OC(C)(C)C)cc2)cc1,62,.,.,.,.
CCN1/C(=C/C(C)=O)Sc2ccc(OC)cc21,.,.,.,.,.
O=C(CCCN1C(=O)/C(=C\c2cccs2)SC1=S)Nc1cccc(C(=O)O)c1,.,.,.,.,.
O=C(NCCc1ccccc1)c1nc(-c2cccs2)no1,.,.,.,.,.
Cc1nnc(N=c2ssnc2Cl)o1,.,.,.,.,41
COCC(=O)Nc1ccc2c(c1)OCC(=O)N2Cc1ccc(C)cc1,.,.,.,.,.
COC(=O)c1ccc(C2C(Oc3ccc(OC)cc3)C(=O)N2CCc2ccc(OC)c(OC)c2)cc1 (stereo not drawn),.,.,.,.,.
Cc1ccc(C(=O)Nc2ccc(N3CCN(S(C)(=O)=O)CC3)cc2)cc1,.,.,.,.,.
COc1ccccc1NC(=O)c1nc(S(=O)(=O)Cc2ccccc2)ncc1Cl,.,?,.,.,73.2
Cc1ccc(Nc2nc3ccccc3c(=O)s2)cc1C,.,.,.,.,.
O=C(COc1ccc(F)cc1Br)NCc1nnc2ccccn12,.,.,.,.,.
O=C1CCCC2=C1C(c1ccc(O)c(O)c1)Nc1ccc3ccccc3c12 (stereo not drawn),.,.,.,.,.
CCOC(=O)c1ccccc1OC(=O)CS(=O)c1ccccc1[N+](=O)[O-] (stereo not drawn),.,.,.,.,.
CCOc1ccccc1OCc1nn2c(COc3ccccc3)nnc2s1,.,.,.,.,.
CN(C)c1ccc(-c2noc(C3CCN(S(=O)(=O)c4ccc(C(=O)O)cc4)CC3)n2)cc1,.,.,.,.,.
CCOc1ccc(C(=O)Cc2cc(OC)c(OC)cc2[N+](=O)[O-])cc1,.,.,12,.,.
COc1cc(C=C2C(=O)C=CC2=O)ccc1O,83,?,/,/,.
CC(c1ccccc1)c1nnc(NC(=O)Nc2ccccc2)s1 (stereo not drawn),.,.,.,.,.
O=C(O)CNC(=O)C1(NC(=O)OCc2ccccc2)CCCC1,.,.,.,.,.
CCc1c(C)nc(SCC(=O)NNC(=O)c2ccco2)[nH]c1=O,.,+,.,.,.
O=C(c1ccc2c(c1)[nH]c(=S)n1c3ccccc3nc21)N1CCN(c2ncccn2)CC1,.,.,.,.,.
O=C(NCC1CC1)C1Cc2c(-c3ccc4c(c3)OCO4)ccnc2O1 (stereo not drawn),.,.,.,.,.
Oc1ccc(-c2csc(Nc3ncccn3)n2)c(O)c1,.,.,.,.,.
O=C(NCc1cccc(C(F)(F)F)c1)c1csc([C@H]2C[C@H](O)[C@@H](CO)O2)n1,.,.,.,.,.
